Experimental data pooled from the literature.
Protocols differ between the studies behind these lines.
Target: Tyrosine-protein kinase Fes/Fps (FES, Homo sapiens, UniProt P07332)

Structure (SMILES) | effect on | technique | concentration | remaining binding
Cc1cnn2ncc(-c3ccnc(N(C)C)n3)c2c1 | binding |  | 1 µM | 93%
O=C(O)[C@H]1[C@H](Cn2nnc3ccccc3c2=O)CC[C@@H]1C(=O)c1ccc(OCCC2CCOCC2)cc1 | cell-free assay | competition with immobilised ligand | 1 µM | 100%
C=CC(=O)N1CCC(C(=O)NCC(=O)N2CCN(c3nc(-c4cnc(N)nc4C(F)F)nc(N4CCOCC4)n3)CC2)CC1 | binding | competition with immobilised ligand | 1 µM | 100%
N[C@H]1CCN(c2nccc(-c3cnn4ncccc34)n2)C1 | binding |  | 1 µM | 100%
CN(C)C(=O)Cn1cc(-c2nc([C@@](C)(c3ccc(-c4cnc(N)nc4)cc3)C3CC3)no2)cn1 | cell-free assay | competition with immobilised ligand | 1 µM | 100%
c1cncc(-c2cccc(Nc3nccc(NC4CCCCC4)n3)c2)c1 | binding | competition with immobilised ligand | 10 µM | 80%
Cc1c[nH]c2nccc(Oc3c(F)cc(Nc4cc(Cl)nc(N)n4)cc3F)c12 | cell-free assay | competition with immobilised ligand | 0.1 µM | 100%
CCN1CCN(Cc2ccc(C(=O)Nc3ccc(C)c(Oc4ccc5c(c4)CC(=O)N5)c3)cc2C(F)(F)F)CC1 | binding | competition with immobilised ligand | 1 µM | 97%
Cc1cnc(Nc2ccc(C(=O)N3CCC(N4CCCC4)CC3)cc2)nc1-c1cc2ccccc2s1 | binding | competition with immobilised ligand | 1 µM | 52%
COc1cnc(Nc2cccc(S(N)(=O)=O)c2)nc1N1CCN(c2ccccc2)CC1 | binding | competition with immobilised ligand | 1 µM | 100%
C[C@@H]1CCN(c2nccc(-c3cnn4ncccc34)n2)C1 | binding |  | 1 µM | 100%
O=C(Nc1c[nH]nc1C(=O)NC1CCNCC1)c1cc(F)cc(F)c1 | binding | competition with immobilised ligand | 1 µM | 100%
O=C(c1ccc(Nc2ncc(Cl)c(-c3ccc(Cl)s3)n2)cc1)N1CCC(N2CCCC2)CC1 | binding | competition with immobilised ligand | 1 µM | 59%
CN(CCCC(F)(F)F)c1nccc(-c2cnn3ncccc23)n1 | binding |  | 1 µM | 95%
COc1ncc2cc3ccccc3nc2c1C#N | cell-free assay | competition with immobilised ligand | 5 µM | 100%
c1cnn2ncc(-c3ccnc(N4CCC45COC5)n3)c2c1 | binding |  | 1 µM | 95%
CN([C@@H]1CCc2c(CC(=O)O)c3ccccc3n2C1)S(=O)(=O)c1ccc(F)cc1 | cell-free assay | competition with immobilised ligand | 1 µM | 79%
CNC(=O)[C@@H]1CC[C@@H](n2c(-c3ccc4cnccc4c3)nc3ccc(C(=O)NCc4cccc(C(N)=O)c4)cc32)C1 | binding | competition with immobilised ligand | 1 µM | 86%
CC(C)(O)c1cncc(-c2nc3ccc(F)cc3n2C2CC2)c1 | cell-free assay | competition with immobilised ligand | 1 µM | 100%
COc1ccnn2ncc(-c3ccnc(N(C)C)n3)c12 | binding |  | 1 µM | 75%
O=C(c1ccc(Nc2nccc(-c3cc4ccccc4s3)n2)cc1)N1CCC(N2CCCC2)CC1 | binding | competition with immobilised ligand | 1 µM | 93%
Cc1nccc(COC(=O)N2C[C@@H]3[C@@H](CNC(=O)c4ccc5[nH]nnc5c4)[C@@H]3C2)n1 | cell-free assay | competition with immobilised ligand | 1 µM | 99%
